{"source": "ChEMBL document CHEMBL1681759", "about": "“Synthesis and biological evaluation of benzimidazole-5-carbohydrazide derivatives as antimalarial, cytotoxic and antitubercular agents” (Bioorg Med Chem, 2011)", "key": {"[1]": {"experiment": "Cytotoxicity against mouse 3T3 cells assessed as growth inhibition after 48 hrs by sulforhodamine B assay", "type": "cell-based", "conditions": "NIH3T3 cells", "method_in_brief": "(§1)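 Cells were exposed to serial compound dilutions in 96-well plates for 48 h at 37 °C alongside solvent controls. Growth was read colorimetrically by sulforhodamine B. GI50 is the concentration giving a 50% reduction in absorbance versus solvent-treated controls, derived by linear regression.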"}, "Plasmodium berghei [2]": {"test_system": "Plasmodium berghei", "experiment": "Antimalarial activity against chloroquine-susceptible Plasmodium berghei ANKA assessed as inhibition of trophozoite extract-mediated mouse hemoglobin hydrolysis at 10 mM after 18 hrs by SDS-PAGE", "type": "functional", "method_in_brief": "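Trophozoite extract came from P. berghei-infected mouse blood at 30–50% parasitemia: RBCs percoll-purified (80–70%), saponin-lysed, then freeze–thawed three times. Substrate was native haemoglobin from uninfected mouse erythrocytes lysed in water. The mix held GSH and acetate buffer (0.2 M, pH 5.4). Compound was added in DMSO and incubated 37 °C, 18 h. Reactions were stopped with reduced sample buffer.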"}, "NCI-H460": {"test_system": "NCI-H460", "experiment": "Cytotoxicity against human H460 cells assessed as growth inhibition after 48 hrs by sulforhodamine B assay", "type": "functional", "conditions": "NCI-H460, 48 h", "method_in_brief": "as §1"}, "[3]": {"experiment": "Cytotoxicity against african green monkey Vero cells assessed as growth inhibition after 48 hrs by sulforhodamine B assay", "type": "cell-based", "conditions": "chlorocebus sabaeus", "method_in_brief": "as §1"}, "MCF7": {"test_system": "MCF7", "experiment": "Cytotoxicity against human MCF7 cells assessed as growth inhibition after 48 hrs by sulforhodamine B assay", "type": "functional", "conditions": "MCF7, 48 h", "method_in_brief": "as §1"}, "DU-145": {"test_system": "DU-145", "experiment": "Cytotoxicity against human DU145 cells assessed as growth inhibition after 48 hrs by sulforhodamine B assay", "type": "functional", "conditions": "DU-145, 48 h", "method_in_brief": "as §1"}, "Plasmodium berghei [4]": {"test_system": "Plasmodium berghei", "experiment": "Antimalarial activity against chloroquine-susceptible Plasmodium berghei ANKA infected in Balb-C mouse", "type": "functional, organism-based", "method_in_brief": "(§2)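 Balb-C mice (18–23 g, n = 6) were infected iv in the caudal vein with 10⁶ P. berghei ANKA-infected RBCs. Dosing started 2 h post-infection: 20 mg/kg ip once daily for 4 days, DMSO stock diluted in Saline-Tween 20 (2%). Chloroquine 25 mg/kg served as positive control; untreated mice were controls. Parasitemia was read on day 4 from Giemsa smears, and survival days were recorded.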"}, "HT-29": {"test_system": "HT-29", "experiment": "Cytotoxicity against human HT-29 cells assessed as growth inhibition after 48 hrs by sulforhodamine B assay", "type": "functional", "conditions": "HT-29, 48 h", "method_in_brief": "as §1"}, "[5]": {"experiment": "Inhibition of beta-hematin formation assessed as inhibition of […] polymerization at […] after 48 hrs", "type": "functional", "method_in_brief": "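Hemin chloride (50 µL, 4 mM in DMSO) was mixed in triplicate with compound in DMSO; water or DMSO served as controls. Reaction was started with acetate buffer (0.2 M, pH 4.4) and run 37 °C for 48 h. The pellet was DMSO-washed twice, dissolved in 0.2 N NaOH, diluted 1:2 in 0.1 N NaOH, and read at 405 nm as % inhibition of FP polymerization.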"}, "[6]": {"test_system": "Mycobacterium tuberculosis", "experiment": "Antimycobacterial activity against Mycobacterium tuberculosis H37Rv after 5 days by tetrazolium microplate assay", "type": "functional", "conditions": "120 h", "method_in_brief": "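Tetrazolium microplate assay run in 7H9GC broth. DMSO stocks (4 mg/mL) were diluted to final 0.4–25 µg/mL. Isoniazid (0.125–32 µg/mL) and rifampin (0.063–16 µg/mL) were positive controls; inoculum-only and DMSO controls were included. Plates were incubated 5 days at 37 °C, then an MTT-Tween 80 mix was added and incubation continued 24 h at 37 °C. Run in triplicate. MIC = lowest concentration preventing the yellow-to-purple colour change.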"}, "Plasmodium berghei [7]": {"test_system": "Plasmodium berghei", "experiment": "Antimalarial activity against chloroquine-susceptible Plasmodium berghei ANKA infected in Balb-C mouse assessed as mouse survival days at 20 mg/kg, ip qd for 4 days […] relative to untreated control", "type": "functional", "conditions": "route intraperitoneal"}, "K562": {"test_system": "K562", "experiment": "Cytotoxicity against human K562 cells assessed as growth inhibition after 48 hrs by sulforhodamine B assay", "type": "functional", "conditions": "K562, 48 h", "method_in_brief": "as §1"}, "M14": {"test_system": "M14", "experiment": "Cytotoxicity against human M14 cells assessed as growth inhibition after 48 hrs by sulforhodamine B assay", "type": "functional", "conditions": "M14, 48 h", "method_in_brief": "as §1"}, "Plasmodium berghei [8]": {"test_system": "Plasmodium berghei", "experiment": "Antimalarial activity against chloroquine-susceptible Plasmodium berghei ANKA infected in Balb-C mouse assessed as inhibition parasitemia at 20 mg/kg, ip qd for 4 days […]", "type": "functional", "conditions": "96 h, route intraperitoneal", "method_in_brief": "as §2"}}}
{"smiles": "O=C(O)c1ccc2[nH]c(-c3ccc([N+](=O)[O-])o3)nc2c1", "values": [{"measurement": "GI50 at 48 h", "setting": "[1]", "value": 62.5, "unit": "µg/mL"}, {"measurement": "inhibition at 10000 µM", "setting": "Plasmodium berghei [2]", "value": 0, "unit": "%"}, {"measurement": "GI50", "setting": "NCI-H460", "value": 125, "unit": "µg/mL"}, {"measurement": "GI50 at 48 h", "setting": "[3]", "value": "> 250", "unit": "µg/mL"}, {"measurement": "GI50", "setting": "MCF7", "value": "> 250", "unit": "µg/mL"}, {"measurement": "GI50", "setting": "DU-145", "value": 125, "unit": "µg/mL"}, {"measurement": "IC50", "setting": "Plasmodium berghei [4]", "value": 8.43, "unit": "µM"}, {"measurement": "GI50", "setting": "HT-29", "value": 250, "unit": "µg/mL"}, {"measurement": "inhibition", "setting": "[5]", "value": 95.4, "unit": "%"}, {"measurement": "MIC", "setting": "[6]", "value": "> 25", "unit": "µg/mL"}, {"measurement": "Survival", "setting": "Plasmodium berghei [7]", "value": 17, "unit": "days"}, {"measurement": "GI50", "setting": "K562", "value": 250, "unit": "µg/mL"}, {"measurement": "GI50", "setting": "M14", "value": 250, "unit": "µg/mL"}, {"measurement": "inhibition in vivo at 20 mg/kg", "setting": "Plasmodium berghei [8]", "value": 4.02, "unit": "%"}]}
{"smiles": "COc1cc(C(=O)NNC(=O)c2ccc3[nH]c(-c4ccc([N+](=O)[O-])o4)nc3c2)cc(OC)c1OC", "values": [{"measurement": "GI50 at 48 h", "setting": "[1]", "value": 31.2, "unit": "µg/mL"}, {"measurement": "inhibition at 10000 µM", "setting": "Plasmodium berghei [2]", "value": 0, "unit": "%"}, {"measurement": "GI50", "setting": "NCI-H460", "value": 31.2, "unit": "µg/mL"}, {"measurement": "GI50 at 48 h", "setting": "[3]", "value": 31.2, "unit": "µg/mL"}, {"measurement": "GI50", "setting": "MCF7", "value": 31.2, "unit": "µg/mL"}, {"measurement": "GI50", "setting": "DU-145", "value": 15.6, "unit": "µg/mL"}, {"measurement": "IC50", "setting": "Plasmodium berghei [4]", "value": 14.4, "unit": "µM"}, {"measurement": "GI50", "setting": "HT-29", "value": 31.2, "unit": "µg/mL"}, {"measurement": "inhibition", "setting": "[5]", "value": 69.4, "unit": "%"}, {"measurement": "MIC", "setting": "[6]", "value": "> 25", "unit": "µg/mL"}, {"measurement": "Survival", "setting": "Plasmodium berghei [7]", "value": 12.2, "unit": "days"}, {"measurement": "GI50", "setting": "K562", "value": 31.2, "unit": "µg/mL"}, {"measurement": "GI50", "setting": "M14", "value": 15.6, "unit": "µg/mL"}, {"measurement": "inhibition in vivo at 20 mg/kg", "setting": "Plasmodium berghei [8]", "value": 9.4, "unit": "%"}]}
